Screening data deposited in PubChem BioAssay by several laboratories.
TWEAK-Fn14 inh = inhibitors of TWEAK-Fn14 signaling, primary screen, luciferase reporter cells, uHTS; TWEAK-stimulated Fn14 reporter cells, luciferase luminescence, 8 h; hit rate 2% among 360,000; AID 1159606, 2016; inhibition, % at 10 µM; in the data active = inhibition above about 50%
TROY signal inh = inhibitors of TROY-driven NF-kB signaling, primary screen, Q293 LMP1-TROYcd cells, NF-kB luciferase, uHTS; Q293 LMP1-TROYcd NF-kB luciferase reporter, 4 h; inhibition, % at 10 µM; hit rate 0.98% among 360,000;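 active = compounds whose plate-normalised and pattern-corrected inhibition of the luciferase reporter signal at the single screening dose is 50% or more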
LGR2 inh = inhibitors of bursicon-induced LGR2 CRE-luciferase signal, primary screen, cell-based, HEK293, CRE-luciferase reporter, bursicon stimulation | AID 720647, 2013 | hit rate 0.35% among 380,000 | bursicon-stimulated, 4 h | inhibition, % at 9.99 µM;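 active = drop in luminescence signal, shown as inhibition above about 50% in the replicate tests, limit read from the data, passing the limit was not always enough; inconclusive = probably only some replicates passing the limit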;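 note: agonist challenge used bursicon conditioned medium at about half maximal strength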
EWS-Fli inh = EWS/Fli-driven NR0B1 reporter inhibitors, primary screen, A673 cells, NR0B1 luciferase, luminescence, MLPCN library | viability-normalised | inhibition, % at 12.6 µM | hit rate 0.67% among 350,000;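 active = mean inhibition of at least 50% after viability correction, with every replicate also passing that limit; inconclusive = mean reaches 50% but only one of two replicates passes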;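 note: firefly luciferase signal divided by Alamar Blue viability fluorescence both relative to DMSO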
Xi reactivation = activators of inactive X chromosome reactivation, primary screen, imaging, XiGFP fibroblasts, GFP high-content imaging, set 2. hit rate 0.055% among 360,000. activation, % at 7.58 µM. XiGFP mouse fibroblasts, % GFP-positive cells imaging, 3 d; cells co-treated with 5-aza-dC sensitizer; scaled so ellipticine positive control = 100%;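 active = mean normalized replicate activation at least 10% and every replicate at or above 10%; inconclusive = only one of the two criteria met; inactive = mean below 10% and not all replicates reach 10%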;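 note: 0% = median of on-plate neutral control wells and 100% = ellipticine 6 µM median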
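Schedule: 3 d treatment, 15 min room-temperature fixation; system: 68-5-11 XiGFP fibroblast line; buffer or medium: DMEM plus 5-aza-dC sensitizer; control set: ellipticine 6 µM positive control; compound: one concentration, pinned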
FN deposition inh = inhibitors of fibronectin matrix deposition, primary screen, AH1F cells, Alexa488-fibronectin fluorescence, plate reader; inhibition, % at 12.6 µM; hit rate 0.086% among 350,000; AH1F fibroblasts, overnight;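 active = mean inhibition across replicates of 30% or more, regardless of how many single replicates reach that level; inconclusive = mean under 30% yet at least half of replicates reach 30%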;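 note: positive control wells lacked labelled fibronectin entirely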
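Assay system: AH1F fibroblasts assembling fluorescent fibronectin matrix; Amount: 10000 AH1F cells per well; Buffer or medium: DMEM, 2% serum; Probe or stimulus: Alexa488-fibronectin, 24 nM final in well; Doses: single compound dose, delivered by pin transfer; Incubation: 1 h adhesion, overnight exposure; Measured by: fluorescence 485/525 nm; Read-out: fibronectin deposition inhibition.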
An asterisk follows results filed as active; ? = inconclusive; / = no result given; ! = not active in a repeat. Sampled rows, rich in hits. Any-hit rate of the full collection: about 2.3%.

SMILES	TWEAK-Fn14 inh	TROY signal inh	LGR2 inh	EWS-Fli inh	Xi reactivation	FN deposition inh
O=C([C@H]1N[C@H]2c3cccc(=O)n3C[C@H]2[C@@H]1CO)N1CCCCC1	/	/	/	/	0	4
O=C1CNC[C@H]2[C@H](c3ccc(Br)cc3)[C@@H](CO)N12	/	/	0	1	0	-5
CC(O)C1C=CC=CC(=O)OC2CC3OC4C5OC5(C)C(O)CC4(COC(=O)C(O)C(C)CCO1)C2(C)C31CO1 (stereo not given)	99*	86*	104*	29	0	22
CC(C)(O)/C=C/C(=O)C(C)(O)C1C(O)CC2(C)C3CC=C4C(C=C(O)C(=O)C4(C)C)C3(C)C(=O)CC12C (stereo not given)	90*	70*	88*	30	0	46*
COc1ccc2c(c1OC)CN1CCc3cc4c(cc3[C@H]1C2)OCO4	-32	-4	/	/	/	/
Cc1ccc(N2C(=O)NC(=O)/C(=C\C=C\c3ccco3)C2=O)cc1	17	2	4	56*	0	-2
Oc1ccc(O)c2c1C1(Cl)C(Cl)=C(Cl)C2(Cl)C1(Cl)Cl	43	52*	23	-12	0	18
N#Cc1cn(C2OC(CO)C(O)C2O)c2ncnc(N)c12 (stereo not given)	72*	52*	94*	-7	0	7
COc1cc2c(c(OC)c1OC)-c1ccc(O)c(=O)cc1C(NC(C)=O)CC2 (stereo not given)	-25	24	1	59*	1	-44
CC12CC[C@H]3[C@@H](CCC4(O)C[C@H](O)CCC34/C=N/NC(=O)Cc3ccccc3)C1(O)CCC2C1=CC(=O)OC1 (stereo not given in full)	-12	7	5	-2	0	-11
N#Cc1c(Br)n(C2OC(CO)C(O)C2O)c2ncnc(N)c12 (stereo not given)	49	11	31	30	0	11
COC(=O)[C@@H]1[C@@H](CO)[C@@H]2Cn3c(ccc(-c4ccc(F)cc4)c3=O)[C@H]1N2C(=O)c1ccccc1F	/	/	-15	1	0	-3
CC(N)C(=O)NC1C2C(=C(O)CC(O)C2O)C(=O)OC1(C)C(Cl)Cl (stereo not given)	96*	78*	99*	?	0	18
O=C1NC(=O)N(CCc2ccc(F)cc2)C(=O)/C1=C\C=C\c1ccccc1	98*	32	1	37	0	/
O=C(Cc1cccnc1)N1CCCCN2[C@H](CO)[C@@H](c3ccc(C#CC4CC4)cc3)[C@H]2C1	/	/	/	-7	/	/
COc1cccc(C(c2nnnn2C2CCCCC2)N2CCC3(CC2)C(=O)NCN3c2ccccc2)c1OC (stereo not given)	37	17	21	-3	0	-5
Cc1ccccc1-c1ccc([C@H]2[C@@H](CO)N3CCCCN(C(=O)Cc4ccccn4)C[C@@H]23)cc1	/	/	13	3	0	/
C=CCN1C(=O)NC(=O)/C(=C/C=C/c2ccccc2)C1=O	2	-10	/	31	0	11
COC(=O)[C@H]1[C@H](CO)[C@H]2Cn3c(ccc(C4=CCCCC4)c3=O)[C@@H]1N2CC1CCCCC1	/	/	-3	26	1	/
C[C@]12CC[C@@H]3c4ccc(O)c(O)c4CC[C@H]3[C@@H]1CC[C@@H]2O	55*	17	31	18	0	-13
COCC(=O)N1[C@@H]2Cn3c(ccc(C4=CCCC4)c3=O)[C@H]1[C@@H](C(=O)OC)[C@@H]2CO	/	/	-9	15	0	/
CN(C)CC(C(=O)Cc1ccccc1)c1ccccc1 (stereo not given)	44	-33	16	25	0	32*
CSCCC(c1nnnn1-c1c(C)cccc1C)N1CCC2(CC1)C(=O)NCN2c1ccccc1 (stereo not given)	30	35	?	1	0	2
Nc1c(C(=O)OCC2CCCO2)c2nc3ccccc3nc2n1Cc1cccs1 (stereo not given)	49	68*	/	/	/	/
COC1CC2C=C(C)C=CC=CC(=O)NC(c3ccccc3)CC=CCCC(O)CC(=O)C2=C1O (stereo not given)	60*	50	22	55*	1	3
SMILES	TWEAK-Fn14 inh	TROY signal inh	LGR2 inh	EWS-Fli inh	Xi reactivation	FN deposition inh
COC(=O)[C@H]1N[C@H]2c3ccc(C4=CCCC4)c(=O)n3C[C@H]2[C@@H]1CO	/	/	-3	-1	1	/
CC[C@H](C)[C@@H]1NC(=O)CNC(=O)c2csc(n2)[C@H](C(C)(C)O)OC(=O)C(C)(C)[C@H](CCCC(C)(Cl)Cl)OC(=O)c2csc1n2	-25	46	/	2	1	48*
COC(=O)[C@@H]1[C@@H](CO)[C@@H]2Cn3c(ccc(-c4ccccc4F)c3=O)[C@H]1N2Cc1ccncc1	/	/	-18	-1	1	/
OCC1OC(n2cnc3cc(Cl)c(Cl)cc32)C(O)C1O (stereo not given)	21	54*	19	14	0	15
O=C(Cc1ccccc1)N1CC2(C1)[C@@H](c1ccccc1)[C@H](CO)N2Cc1cccc(F)c1	/	/	/	/	0	/
COc1ccc(C#Cc2ccc([C@H]3[C@H]4CN(C(=O)Cc5ccccc5)CCCCN4[C@H]3CO)cc2)cc1	/	/	4	-2	0	/
CC1CCC/C=C/C2CC(O)CC2C(O)/C=C/C(=O)O1 (stereo not given)	76*	-54	/	/	/	9
CNC(=O)Nc1ccc(C(=O)N/N=C\C23CC[C@@H](O)CC2(O)CC[C@@H]2[C@@H]3CCC3(C)C(C4=CC(=O)OC4)CCC23O)cc1 (stereo not given in full)	4	-6	6	-16	0	-4
COCCCNC(=O)c1c(NC(=O)c2ccco2)n(Cc2ccccc2)c2nc3ccccc3nc12	14	/	/	/	/	/
CSCCC(c1nnnn1C1CCCC1)N1CCC(n2c(=O)[nH]c3ccccc32)CC1 (stereo not given)	-3	6	37	2	0	-6
CCOC(=O)[C@]12Cc3cc(C)ccc3[C@H]1N(CCC(=O)OC)C(=O)c1ccccc12	18	21	53*	21	0	5
Cc1cc(OCC(=O)N2CCC(C(N)=O)CC2)c2c3c(c(=O)oc2c1)CCCC3	91*	5	/	5	/	/
COC1=C[C@@H]2C3=C([C@@H]2C1=O)[C@@H](NC(C)=O)CCc1cc(OC)c(OC)c(OC)c13	-6	-6	/	-2	0	-3
Cc1cc(N2CCOCC2)ccc1/C=C1\C(=O)NC(=O)N(c2ccccc2)C1=O	8	-14	6	-3	0	14
O=C(Nc1ccncc1)c1cccn(Cc2ccccc2)c1=O	50*	-5	-16	6	1	8
N#Cc1cccc(-c2ccc([C@@H]3[C@H]4CN(C(=O)Cc5ccccc5)CCCCN4[C@H]3CO)cc2)c1	/	/	14	14	0	/
COC(=O)[C@H]1[C@H](CO)[C@H]2Cn3c(ccc(-c4ccccc4F)c3=O)[C@@H]1N2Cc1ccncc1	/	/	-4	-3	0	/
C=C1[C@@H](C)[C@H]2[C@H](Cc3ccccc3)NC(=O)[C@]23OC(=O)/C=C/[C@H](O)CCC[C@@H](C)C/C=C/[C@H]3[C@@H]1O	-14	-33	0	-14	0	35*!
